Assay outcomes: PubChem BioAssay, The Scripps Research Institute Molecular Screening Center
Hits are enriched below; roughly 2.3% of the tested compounds scored in any of these assays.
RBBP9 inhibitor: inhibitors of human serine hydrolase RBBP9 | O75884 | recombinant RBBP9, FP-Rh probe fluorescence polarization | AID 1515 | inhibition, % at 7.94 µM | actives 0.2% (n = 220,000);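 active = inhibition above the campaign mean of all tested compounds plus 3 SD, cut at about 14% in these data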
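Measured by: FP readout at 525/598 nm; material: recombinant human RBBP9; also added: Serine-hydrolase probe FP-Rh, 375 nM pre-mixing; medium: Tris buffer pH 8.0, NaCl, Pluronic; replication: one well per compound; doses: one concentration, 7.94 µM nominal, 0.794% DMSO; timing: preincubation 30 min plus labeling 45 min at 25 °C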
PAD4 inh: blocks human protein arginine deiminase 4; recombinant PAD4, RCA probe fluorescence polarization; inhibition, % at 6.36 µM; actives 0.41% (n = 330,000); AID 485272;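 active = percent inhibition above a cutoff equal to the mean of all tested compounds plus 3 SD, cut at about 15% in these data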
GSTO1 counter: GSTO1 inhibition, counter-screen for RBBP9 inhibitors; P78417; recombinant GSTO1, activity-based probe fluorescence polarization; inhibition, % at 5.96 µM; actives 1.1% (n = 300,000); AID 1974;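 active = inhibition above the campaign mean inhibition plus 3 SD, cut at about 35% in these data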
Fam108B counter: blocks mouse Fam108B hydrolase in RBBP9 counter-screen. recombinant Fam108B, FP-Rh probe fluorescence polarization. inhibition, % at 9.51 µM. actives 0.33% (n = 300,000). AID 1947;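 active = inhibition above the screen mean inhibition plus 3 SD, computed separately per campaign, cut at about 18% in these data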;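 also: inhibitors lower polarization as less probe binds the enzyme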
PME-1 primary: PME-1 (human) inhibition; AID 2130; recombinant PME-1, FP-Rh probe fluorescence polarization; actives 0.53% (n = 320,000); Q9Y570; inhibition, % at 5.9 µM;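 active = inhibition above the campaign mean of all compounds plus 3 SD, cut at about 26% in these data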;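 also: competitive labeling of PME-1 active site by serine hydrolase directed probe; inhibitors block probe labeling so polarization falls and inhibition rises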
Target sequence (Q9Y570 whole entry, looked up): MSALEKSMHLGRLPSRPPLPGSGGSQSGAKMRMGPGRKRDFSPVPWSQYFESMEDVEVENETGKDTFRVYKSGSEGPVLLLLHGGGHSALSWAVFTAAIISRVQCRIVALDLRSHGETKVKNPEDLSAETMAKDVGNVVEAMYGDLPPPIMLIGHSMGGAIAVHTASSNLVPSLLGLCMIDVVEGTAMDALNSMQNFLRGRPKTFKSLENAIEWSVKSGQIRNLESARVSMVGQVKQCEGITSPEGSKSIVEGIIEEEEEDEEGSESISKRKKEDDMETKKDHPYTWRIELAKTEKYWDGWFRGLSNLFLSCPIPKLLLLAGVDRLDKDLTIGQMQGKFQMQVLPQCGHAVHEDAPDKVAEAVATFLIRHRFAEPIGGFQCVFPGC
PRMT1 FP inh: blocks human protein arginine methyltransferase 1; recombinant PRMT1, activity-based probe fluorescence polarization; inhibition, % at 2.79 µM; AID 652257; Q99873; actives 1.3% (n = 370,000);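 active = inhibition above about 21% made by adding two undisclosed values, limit read from the data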
Target sequence (Q99873 whole entry, looked up): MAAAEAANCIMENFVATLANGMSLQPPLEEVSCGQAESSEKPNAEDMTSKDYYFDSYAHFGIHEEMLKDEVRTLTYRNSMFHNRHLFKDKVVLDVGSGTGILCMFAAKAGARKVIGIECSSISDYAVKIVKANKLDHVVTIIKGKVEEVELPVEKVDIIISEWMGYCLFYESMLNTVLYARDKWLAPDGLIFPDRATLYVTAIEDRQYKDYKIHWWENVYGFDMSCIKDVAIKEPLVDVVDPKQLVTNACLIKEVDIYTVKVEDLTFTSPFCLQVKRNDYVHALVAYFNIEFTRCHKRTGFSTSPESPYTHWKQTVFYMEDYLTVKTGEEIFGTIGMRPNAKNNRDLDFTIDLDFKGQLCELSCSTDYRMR
PRMT1 confirm: PRMT1 (human) inhibition, FP confirmation; shares compounds with PRMT1 FP inh; recombinant His-PRMT1, activity-based probe fluorescence polarization; inhibition, % at 2.79 µM; actives 42% (n = 3,300);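 active = mean inhibition across replicates above the hit cutoff derived for the earlier primary screen, cut at about 22% in these data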
Each line names hits and unclear results; the compound was inactive in the other large screens (follow-up assays come after a bar, where shown).

COc1ccc2nc(NC(=S)N(C)C)sc2c1	PRMT1 FP inh 28 | PRMT1 confirm inactive
CCN(CC)S(=O)(=O)c1ccc(NS(=O)(=O)c2ccc(O)c([N+](=O)[O-])c2)cc1	none
CC(C)c1ccc(OCCCCCN2CCOCC2)cc1	none (no result: RBBP9 inhibitor)
N=C1/C(=C\c2ccc(SCc3ccco3)o2)C(=O)N=C2SC=NN12	PRMT1 FP inh 51 | PRMT1 confirm inactive
Cc1ccc(-c2cc(-c3ccc(F)cc3)c(C#N)c(N)n2)o1	PRMT1 FP inh 46 | PRMT1 confirm inactive
CCCCNC(=S)NC1CCCC1	none
COc1ccccc1N1C(=O)c2cccnc2C1=O	none (no result: RBBP9 inhibitor)
CCC(=O)N1CCN(c2ccccc2NC(=O)COc2cc(C)ccc2C(C)C)CC1	PRMT1 FP inh 112 | PRMT1 confirm inactive
CC(=O)c1cccc(OCc2cc(C(=O)N(C)Cc3ccc(C)o3)no2)c1	PRMT1 FP inh 32 (no result: RBBP9 inhibitor) | PRMT1 confirm 47
CC1CCN(CCCOc2ccc(Cl)cc2Br)CC1	none
CC(=O)NC1=NC(=O)/C(=C/c2cn(C(C)=O)nc2-c2ccccc2)S1	PRMT1 FP inh 31 | PRMT1 confirm 27
COc1ccc(S[C@]2(C(=O)N3CCN(C(C)=O)CC3)CC(=O)N(S(=O)(=O)c3ccc(F)cc3)[C@@H]2c2ccc(OC)cc2)cc1	PRMT1 FP inh 43 (no result: RBBP9 inhibitor, PAD4 inh, GSTO1 counter, Fam108B counter, PME-1 primary) | PRMT1 confirm 37
CC(=O)Nc1ccc(-c2cc(NC(C)=O)n(-c3ccccc3)n2)cc1	none
Cc1nc(N2CCOCC2)c2oc3ccccc3c2n1	none
O=[N+]([O-])c1cccc(S(=O)(=O)Nc2ccc(S(=O)(=O)Nc3nccs3)cc2)c1	none (no result: RBBP9 inhibitor)
Nc1cccnc1Sc1cccc(Cl)c1	PRMT1 FP inh 31 | PRMT1 confirm inactive
Clc1cccc(N2CCN(c3nnnn3-c3ccccc3)CC2)c1	none
O=C(c1ccco1)[C@@H]1[C@@H]2C(=O)N(c3ccc(F)cc3)C(=O)[C@@H]2C2c3ccccc3C=CN21 (stereo partly drawn)	none
Cc1cc(C)c(C)c(S(=O)(=O)N2C(=S)NC(=O)C2C(C)C)c1C (stereo not drawn)	PRMT1 FP inh 28 | PRMT1 confirm inactive
C=CS(=O)(=O)c1sc(Cl)c(N2CCOCC2)c1[N+](=O)[O-]	PRMT1 FP inh 68 (no result: PAD4 inh, GSTO1 counter, Fam108B counter, PME-1 primary) | PRMT1 confirm 82
O=S1(=O)CC=C(CSC(=S)NC2CCS(=O)(=O)C2)C1 (stereo not drawn)	PRMT1 FP inh 26 | PRMT1 confirm 91
Cc1ccc(-c2cc(-c3ccc4c(c3)OCO4)c(C#N)c(N)n2)o1	PRMT1 FP inh 44 | PRMT1 confirm 31
COc1ccc(N/C=C2/Sc3ccccc3NC2=O)cc1	PRMT1 FP inh 33 | PRMT1 confirm 30
CC(C)(C)c1ccc2c(c1)C(=O)c1ccccc1C2=O	none
COc1ccccc1NC(=O)c1cc(=O)[nH]c2ccccc12	PRMT1 FP inh 25 (no result: RBBP9 inhibitor) | PRMT1 confirm inactive
Cc1c(O)ccc2cc(S(=O)(=O)c3ccccc3)c(=O)oc12	none (no result: RBBP9 inhibitor)
O=C(Nc1ncc2c(n1)CC(c1ccco1)CC2=O)c1ccco1 (stereo not drawn)	PRMT1 FP inh 36 | PRMT1 confirm inactive
CCn1c(/C=C\c2ccccc2C)nc2ccccc2c1=O	none
CCSc1nnc([C@H](Cc2ccccc2)NC(=O)OC(C)(C)C)o1	none
CCn1c(-c2ccccc2Cl)nn(CC(=O)NCCc2ccccc2)c1=S	none
O=c1[nH]c2ccc(Cl)cc2c(-c2ccccc2)c1SC(=S)N1CCCCC1	PRMT1 FP inh 44 | PRMT1 confirm 24
Cc1ccc(S(=O)(=O)Nc2ccc(O)c(Sc3ncn[nH]3)c2)cc1	none
CCn1cc(CCC(=O)O)c(C)n1	none
Cc1cc(C)c([N+](=O)[O-])cc1-c1ccc(/C=N/c2c(-c3ccco3)nc3ccccn23)o1	PRMT1 FP inh 49 | PRMT1 confirm inactive
Oc1ccc(-c2csc(Nc3ccccn3)n2)cc1O	none (no result: RBBP9 inhibitor)
O=C(NCCC(c1ccccc1)c1ccccc1)c1cnc2sccn2c1=O	none
O=C(CNCc1ccc(Cl)cc1)Nc1ccc(C(=O)N2CCCCC2)cc1	none (no result: RBBP9 inhibitor)
O=c1[nH]c2ccc(Cl)cc2c(-c2ccccc2)c1SC(=S)N1CCOCC1	PRMT1 FP inh 27 | PRMT1 confirm inactive
CN(C)CCCNC(=O)C[C@H]1C[C@H](C(=O)N2CCCCC2)[C@@]2(CCc3ccccc3)c3[nH]c4cc(-c5ccco5)ccc4c3CCN2C1=O	none (no result: RBBP9 inhibitor, GSTO1 counter, Fam108B counter, PME-1 primary)
COc1cc(C)c(NC(=O)C(=S)NCCc2ccccc2)cc1C	PRMT1 FP inh 31 | PRMT1 confirm 38
Fc1ccccc1/C=C1\CCCC2=C1NC(=S)NC2c1ccccc1F (stereo not drawn)	PRMT1 FP inh 38 | PRMT1 confirm inactive
Cc1ccc(-c2cc(-c3ccc(C)o3)nc(N)c2C#N)cc1	PRMT1 FP inh 58 | PRMT1 confirm 79
CC(=O)c1ccc(N2CCN(C(=O)/C=C/c3ccc(S(=O)(=O)NCc4ccco4)cc3)CC2)cc1	none
O=C(CNC(=O)c1ccco1)NCC(=O)OCc1cccc(Cl)c1	none
S=C1NC2=C(CCC/C2=C\c2ccc(Cl)cc2)C(c2ccc(Cl)cc2)N1 (stereo not drawn)	PRMT1 FP inh 27 | PRMT1 confirm inactive
CS(=O)(=O)N1CCC(C(=O)Nc2ccccc2F)CC1	none
CCc1cc[n+](-c2nc3ccccc3nc2[N-]S(=O)(=O)c2ccc(Br)s2)cc1	none
COc1ccc(NC(=O)NS(=O)(=O)c2ccc(C)cc2)cn1	PRMT1 FP inh 105 (no result: RBBP9 inhibitor, PAD4 inh, GSTO1 counter, Fam108B counter, PME-1 primary) | PRMT1 confirm inactive
CCC(=O)Nc1ncc2c(n1)CC(c1ccco1)CC2=O (stereo not drawn)	PRMT1 FP inh 41 | PRMT1 confirm inactive
Cc1ccc(N/C=C2/Sc3ccccc3NC2=O)cc1	PRMT1 FP inh 31 | PRMT1 confirm inactive
CC(=O)NC1=NC(=O)/C(=C/c2cc(C)n(-c3cccc(C(=O)O)c3)c2C)S1	PRMT1 FP inh 57 (no result: PAD4 inh, GSTO1 counter, Fam108B counter, PME-1 primary) | PRMT1 confirm inactive
O=C(NC1CCCC1)c1ccc2nc[nH]c2c1	none
O=C1NC2(CCCCC2)N(C(=O)c2ccccc2)C2=C1CCCC2	none
CSc1ccccc1OCc1cc(C(=O)N(C)Cc2ccc(C)o2)no1	PRMT1 FP inh 25 (no result: RBBP9 inhibitor) | PRMT1 confirm 28
Nc1ncc2c(n1)CC(c1ccco1)CC2=O (stereo not drawn)	PRMT1 FP inh 28 | PRMT1 confirm inactive
